For one series, the system named is human red blood cells. Particulars: inhibitor of the general anion transporter; cited from earlier work.
For series [1] the following is noted: Beagle dog, intravenous, radiolabeled; cited from earlier work.
A short description of series [2]: Serum total V pharmacokinetics. The series is classed as in vivo, human. The method in brief:
(§1)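 Diabetic patients were dosed with oral VOSO4 for forty days, followed by a sixteen-day washout, with periodic blood sampling. Total V was measured by GFAAS against a same-day standard curve; serum was run directly and whole blood after extra preparation. Decline was fitted to a one-compartment first-order model using the last dosing day plus three later points, giving k and half time. Accumulation was fitted using the washout k. AUC in (ng/mL)days was calculated for the exposure and decline phases.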

Series [3] is described as follows: Whole blood total V pharmacokinetics. It counts as in vivo, human. The method in brief: as §1
Series [4] can be described thus: 24 hour urinary V clearance at steady state. The series is classed as in vivo, human. In a few lines:
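Type 2 diabetic patients took VOSO4 orally as tablets with meals, 3 per day, for six weeks. 24 hour urine was collected at steady state, with one to three collections per patient. Urine was analysed directly for total V by Zeeman-corrected GFAAS against a standard curve run the same day. Steady-state urinary V output was taken as the minimum amount absorbed.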

For series [5], the system named is patients with type 2 diabetes. The series is classed as in vivo, human. In a few lines: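 Patients took placebo, then oral VOSO4 tablets with meals (3/day) for six weeks. They self-monitored blood glucose before meals and at bedtime daily, reported as weekly averages. Two-step euglycemic-hyperinsulinemic clamps were run before and after treatment: overnight low-dose insulin to normalise glucose, then primed-continuous insulin at 0.5 and then 1.0 mU/kg/min, 2 h each. Glucose was checked every 5 min with variable glucose infusion. M was normalised to body mass.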

For series [6], the system named is patients with type 2 diabetes. In words: Adverse symptoms reported during the clinical study. The series is classed as in vivo, human. Particulars: doses of V used in this clinical study; not severe enough to drop subjects.
Series [7] relates to patients with type 2 diabetes. The following applies: two higher dose groups (50, 100 mg V), six weeks; cited from earlier work.
Where [8] appears, read: 25 mg V/day oral as VOSO4, 6 weeks, group mean.
The mark [9] stands for this setting: 25 mg V/day oral as VOSO4, group mean.
The mark [10] stands for this setting: 50 mg V/day oral as VOSO4, 6 weeks, group mean ± SD.
The mark [11] stands for this setting: 50 mg V/day oral as VOSO4, 6 weeks, individual patient.
The mark [12] stands for this setting: 50 mg V/day oral as VOSO4, exposure and decline phases, individual patient.
The mark [13] stands for this setting: 50 mg V/day oral as VOSO4, group mean ± SD.
The mark [14] stands for this setting: 100 mg V/day oral as VOSO4, 6 weeks, group mean ± SD.
The mark [15] stands for this setting: 100 mg V/day oral as VOSO4, 6 weeks, individual patient.
Where [16] appears, read: 100 mg V/day oral as VOSO4, exposure and decline phases, individual patient.
Setting [17] is: 100 mg V/day oral as VOSO4, group mean ± SD.
Setting [18] is: patients taking 100 mg V per day.
Setting [19] is: of the 8 patients receiving 100 mg V/day.

Several values for one entry are separate records, joined by “and”; a condition that tells them apart may be missing. Equal values may be shown once.

Regarding `CC(=O)/C=C(/C)[O-].CC(=O)/C=C(/C)[O-].[O]=[V+2]` [VO(acac)2], the “uptake by human red blood cells in the presence of DIDS” value in the series with human red blood cells was “no change”.

In the case of `[O]=[V]([O-])([O-])[O-]` [vanadate], the “half time of single exponential decline (majority of the dose)” value in series [1] is 24 h. The “uptake by human red blood cells in the presence of DIDS” value in the series on human red blood cells is recorded as “blocked”.

With `O=S(=O)([O-])[O-].[O]=[V+2]` [vanadyl sulfate], the “Pk Serum V” value in series [2] (setting [8]) was 18.9 ng/mL; in series [2] (25 mg V/day oral as VOSO4, 6 weeks, individual patient), 16.7 ng/mL and 21.1 ng/mL; in series [2] (setting [10]) it was 81.7 ± 40 ng/mL and 81.7 ± 40.5 ng/mL; in series [2] (setting [11]), 125 ng/mL and 87.0 ng/mL and 114 ng/mL and 30.2 ng/mL and 51.7 ng/mL; in series [2] (setting [14]), 319 ± 268 ng/mL; in series [2] (setting [15]), 252 ng/mL and 227 ng/mL and 423 ng/mL and 906 ng/mL and 213 ng/mL and 368 ng/mL and 144 ng/mL. Besides, the results for the “SS Serum V” value in series [2] (setting [8]), in series [2] (setting [10]) and in series [2] (setting [14]) were 15.4 ng/mL, 63.1 ± 37.8 ng/mL and 314 ± 178 ng/mL, respectively. The results for the “Ser V t1/2” value in series [2] (setting [9]), in series [2] (setting [13]) and in series [2] (setting [17]) were 64.8 h, 113 ± 38.4 h and 110 ± 60 h, respectively. Moreover, the “AUC Serum V” value in series [2] (setting [12]) is 3538 (ng/mL)days and 1747 (ng/mL)days and 3894 (ng/mL)days and 946 (ng/mL)days and 617 (ng/mL)days; in series [2] (setting [13]), 2149 ± 1494 (ng/mL)days; in series [2] (setting [16]) it was 8695 (ng/mL)days and 8328 (ng/mL)days and 15779 (ng/mL)days and 26713 (ng/mL)days and 8041 (ng/mL)days and 11412 (ng/mL)days and 4781 (ng/mL)days; in series [2] (setting [17]), 11965 ± 7340 (ng/mL)days. The “ratio of serum AUC to whole blood AUC, mean value” is listed as 1.07±0.86 (ng/mL)days in series [2] (50 mg dose group) and 1.65±0.32 (ng/mL)days in series [2] (100 mg dose group). In addition, the “fold increase in steady state serum V concentration” value worked out at 4 fold in series [2] (25 to 50 mg dose groups) and 5 fold in series [2] (50 to 100 mg dose groups). Besides, the “Pk Blood V” value in series [3] (setting [10]) is 85 ± 54 ng/mL; in series [3] (setting [11]) it was 163 ng/mL and 26 ng/mL and 109 ng/mL and 50 ng/mL and 75 ng/mL; in series [3] (setting [14]) it was 201 ± 200 ng/mL; in series [3] (setting [15]), 136 ng/mL and 132 ng/mL and 264 ng/mL and 654 ng/mL and 95 ng/mL and 225 ng/mL. Also, the “SS Blood V” value in series [3] (setting [10]) is given as 65 ± 39 ng/mL; in series [3] (setting [14]) it was 205 ± 164 ng/mL. The “Bld V t1/2” value is 240 h and 69.6 h and 106 h and 93.6 h and 161 h in series [3] (50 mg V/day oral as VOSO4, decline phase, individual patient); 134 ± 67.2 h in series [3] (setting [13]); 96 h and 103 h and 173 h and 146 h and 50.4 h and 72 h and 209 h in series [3] (100 mg V/day oral as VOSO4, decline phase, individual patient); 122 ± 57.6 h in series [3] (setting [17]). The “AUC Blood V” value is 3762 (ng/mL)days and 701 (ng/mL)days and 3474 (ng/mL)days and 2025 (ng/mL)days and 1788 (ng/mL)days in series [3] (setting [12]); 2351 ± 1264 (ng/mL)days in series [3] (setting [13]); 5648 (ng/mL)days and 5863 (ng/mL)days and 10552 (ng/mL)days and 20245 (ng/mL)days and 3741 (ng/mL)days and 6998 (ng/mL)days and 2341 (ng/mL)days in series [3] (setting [16]); 7912 ± 6023 (ng/mL)days in series [3] (setting [17]). The “Mean Urine [V] at Steady State” value in series [4] (setting [9]) is 54 ng/mL; in series [4] (25 mg V/day oral as VOSO4, individual patient), 60 ng/mL and 47 ng/mL; in series [4] (setting [13]), 59 ± 80 ng/mL; in series [4] (50 mg V/day oral as VOSO4, individual patient), 215 ng/mL and 29 ng/mL and 165 ng/mL and 18 ng/mL and 22 ng/mL; in series [4] (setting [17]), 654 ± 705 ng/mL; in series [4] (100 mg V/day oral as VOSO4, individual patient), 412 ng/mL and 468 ng/mL and 457 ng/mL and 2199 ng/mL and 207 ng/mL and 703 ng/mL and 135 ng/mL. Also, the “24 hour urinary V output at steady state” value in series [4] (50 mg V group, oral vanadyl sulfate) was 0.18 ± 0.24 mg; in series [4] (100 mg V group, oral vanadyl sulfate) it was 0.97 ± 0.84 mg. Further, the “absorbed fraction of the administered V” value in series [4] (16 type 2 diabetic patients, oral vanadyl sulfate) was “about 1%”. The “absorption of the administered dose” value in series [4] (50 and 100 mg V groups, estimated from steady state urinary output) is at most 1%. The V excreted result in series [4] (setting [18]) is “approximately 1 mg V per day”. For the same molecule, the “absorption of V entering the GI tract” value in series [4] (setting [18]) is recorded as 1%. For the same molecule, in series [4] (three doses of V used (25, 50, 100 mg/day)), the “absorption of V, of the daily dose” value is “less than 1%”. Moreover, the “patients with improved responses for all three variables” value in series [5] (of the 5 patients receiving 50 mg V/day) amounted to 2. In addition, the “patients who responded well for all three variables” value in series [5] (setting [19]) is “three”. For the same molecule, in series [5] (setting [19]), the “patients who responded well for two variables” value is given as “four”. Moreover, the adverse symptoms entry in series [6] is reported as “symptoms of gastrointestinal distress”. In addition, in series [7], the “patients with improved fasting blood glucose” value is recorded as “approximately 50%”.

Regarding `O=S(=O)([O-])[O-].[O]=[V+2]` [vanadyl], the “half time of single exponential decline (majority of the dose)” value in series [1] is 24 h.
